Experimental data taken from ChEMBL document CHEMBL4043311, “Developing Equipotent Teixobactin Analogues against Drug-Resistant Bacteria and Discovering a Hydrophobic Interaction between Lipid II and Teixobactin” (J Med Chem, 2018).
Values after ≈ are worked out from the molar mass of the structure shown. Active and inactive are the calls of the source. The calls are words filed in the database; no cut-off is given here.

Legend:
[1] = system: Staphylococcus aureus; assay: Antibacterial activity against methicillin-resistant Staphylococcus aureus BAA-1695 after 20 hrs by broth microdilution method; type: functional; conditions: BAA-1695, 20 h
How it was run: (§1)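 Broth microdilution per CLSI in cation-adjusted Mueller-Hinton broth with 0.002% polysorbate 80. Analogues were made up as 10 mg/mL DMSO stocks, then diluted in MHB. Inoculum approx. 5×10^5 cells/mL. Incubated 20 h at 37°C; MIC taken as the lowest concentration with no visible growth. Run three times.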

[2] = system: Staphylococcus aureus; assay: Antibacterial activity against Staphylococcus aureus ATCC 29213 at undecaprenyl-phosphate/test compound molar ratio 0.5 to 2 preincubated with undecaprenyl-phosphate for 30 mins followed by bacterial inoculation measured after overnight incubation; type: functional
How it was run: (§2)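 Test agent at 4x or 8x its broth MIC mixed with lipid II or C55-P (2x or 0.5x molar excess over compound) in MHII broth with 0.05% tween-80, 30 min at rt; exponential S. aureus ATCC 29213 then added to final OD600 0.001. Overnight at 37 °C; growth judged by eye and plate-reader absorbance. Run two or three times.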

[3] = Binding affinity to undecaprenyl-phosphate at 1 to 4 nmol after 30 mins by TLC method
How it was run: (§3)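 Lipid II or C55-P (1 nmol) incubated with 1, 2, 3 or 4 nmol compound in 50 mM Tris/HCl pH 7.5, 30 min at rt. Extracted twice with pyridinium acetate (6 M, pH 4.2)/butanol (1:2), then washed with butanol-saturated water. Organic phase run on silica TLC in chloroform/methanol/water/ammonia (88:48:10:1) and stained with phosphomolybdic acid; loss of lipid band scored. Done twice.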

[4] = system: Staphylococcus aureus; assay: Antibacterial activity against methicillin-sensitive Staphylococcus aureus TH 4806 after 20 hrs by broth microdilution method; type: functional; conditions: TH 4806, 20 h; how it was run: as §1
[5] = system: Enterococcus faecalis; assay: Antibacterial activity against […] Enterococcus faecalis ATCC 29212 after 20 hrs by broth microdilution method; type: functional; conditions: ATCC 29212, 20 h; how it was run: as §1
[6] = system: Staphylococcus aureus; assay: Antibacterial activity against Staphylococcus aureus ATCC 29213 at lipid 2/test compound molar ratio 2 preincubated with lipid 2 for 30 mins followed by bacterial inoculation measured after overnight incubation; type: functional; how it was run: as §2
[7] = system: Streptococcus pneumoniae; assay: Antibacterial activity against Streptococcus pneumoniae D39 after 20 hrs by broth microdilution method; type: functional; conditions: D39, 20 h
How it was run: (§4)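 CLSI broth microdilution in cation-adjusted Mueller-Hinton broth with 3% lysed horse blood for streptococci and 0.002% polysorbate 80. Compounds taken from 10 mg/mL DMSO stocks and diluted in broth. Inoculum about 5×10^5 cells/mL. After 20 h at 37 °C, MIC read as lowest concentration with no visible growth. Done three times.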

[8] = Binding affinity to lipid 2 at 1 to 4 nmol after 30 mins by TLC method; how it was run: as §3
[9] = system: Streptococcus pyogenes; assay: Antibacterial activity against Streptococcus pyogenes ATCC 19615 after 20 hrs by broth microdilution method; type: functional; conditions: ATCC 19615, 20 h; how it was run: as §4
[10] = system: Staphylococcus aureus; assay: Antibacterial activity against Staphylococcus aureus ATCC 29213 at lipid 2/test compound molar ratio 0.5 preincubated with lipid 2 for 30 mins followed by bacterial inoculation measured after overnight incubation; type: functional; how it was run: as §2

Compound: CC[C@@H](C)[C@@H](NC(=O)[C@@H](CCC(N)=O)NC(=O)[C@H](CO)NC(=O)[C@@H](NC(=O)[C@H](N)Cc1ccc(-c2ccccc2)cc1)[C@@H](C)CC)C(=O)N[C@H](C(=O)N[C@@H](CO)C(=O)N[C@H]1C(=O)N[C@@H](C)C(=O)N[C@@H](CCCNC(=N)N)C(=O)N[C@@H]([C@@H](C)CC)C(=O)O[C@H]1C)[C@@H](C)CC
- MIC [1]: 1 mg/L (≈ 0.765 µM)

Compound: CC[C@@H](C)[C@@H](NC(=O)[C@@H](CCC(N)=O)NC(=O)[C@H](CO)NC(=O)[C@@H](NC(=O)[C@H](N)Cc1ccc(-c2ccc(C(F)(F)F)cc2)cc1)[C@@H](C)CC)C(=O)N[C@H](C(=O)N[C@@H](CO)C(=O)N[C@H]1C(=O)N[C@@H](C)C(=O)N[C@@H](CCCCN)C(=O)N[C@@H]([C@@H](C)CC)C(=O)O[C@H]1C)[C@@H](C)CC
- MIC [1]: 0.5 mg/L (≈ 0.371 µM)

Compound: CC[C@@H](C)[C@@H](NC(=O)[C@@H](CCC(N)=O)NC(=O)[C@H](CO)NC(=O)[C@@H](NC(=O)[C@@H](Cc1ccccc1)NC)[C@@H](C)CC)C(=O)N[C@H](C(=O)O)[C@@H](C)CC
- MIC [1]: > 32 mg/L

Compound: CC[C@@H](C)[C@@H](NC(=O)[C@@H](CCC(N)=O)NC(=O)[C@H](CO)NC(=O)[C@@H](NC(=O)C(Cc1ccccc1)NC)[C@@H](C)CC)C(=O)N[C@H](C(=O)N[C@@H](CO)C(=O)N[C@H]1C(=O)N[C@@H](C)C(=O)N[C@@H](CCCNC(=N)N)C(=O)N[C@@H]([C@@H](C)CC)C(=O)O[C@H]1C)[C@@H](C)CC (some centres undefined)
- MIC [1]: 2 mg/L (≈ 1.61 µM)

Compound: CC[C@@H](C)[C@@H](NC(=O)[C@@H](CCC(N)=O)NC(=O)[C@H](CO)NC(=O)[C@@H](NC(=O)[C@H](N)Cc1ccc(O[C@H]2O[C@@H](CO)[C@@H](O)[C@@H](O)[C@@H]2O)cc1)[C@@H](C)CC)C(=O)N[C@H](C(=O)N[C@@H](CO)C(=O)N[C@H]1C(=O)N[C@@H](C)C(=O)N[C@@H](CCCNC(=N)N)C(=O)N[C@@H]([C@@H](C)CC)C(=O)O[C@H]1C)[C@@H](C)CC
- MIC [1]: > 32 mg/L

Compound: CC[C@@H](C)[C@@H](NC(=O)[C@@H](CCC(N)=O)NC(=O)[C@H](CO)NC(=O)[C@@H](NC(=O)[C@H](N)Cc1ccc(O)cc1)[C@@H](C)CC)C(=O)N[C@H](C(=O)N[C@@H](CO)C(=O)N[C@H]1C(=O)N[C@@H](C)C(=O)N[C@@H](CCCNC(=N)N)C(=O)N[C@@H]([C@@H](C)CC)C(=O)O[C@H]1C)[C@@H](C)CC
- MIC [1]: > 32 mg/L

Compound: CC[C@@H](C)[C@@H](NC(=O)[C@@H](CCC(N)=O)NC(=O)[C@H](CO)NC(=O)[C@@H](NC(=O)[C@@H](Cc1ccccc1)NC)[C@@H](C)CC)C(=O)N[C@H](C(=O)N[C@@H](CO)C(=O)N[C@H]1C(=O)N[C@@H](C)C(=O)N[C@@H](CCCCN)C(=O)N[C@@H]([C@@H](C)CC)C(=O)O[C@H]1C)[C@@H](C)CC
- MIC [1]: 1 mg/L (≈ 0.822 µM)

Compound: CC[C@@H](C)[C@H]1NC(=O)[C@H](CCCNC(=N)N)NC(=O)[C@H](C)NC(=O)[C@H](NC(=O)[C@@H](N)CO)[C@H](C)CC1=O
- MIC [1]: > 32 mg/L

Compound: CC[C@@H](C)[C@@H](NC(=O)[C@@H](CCC(=O)NCCN(C)C)NC(=O)[C@H](CO)NC(=O)[C@@H](NC(=O)[C@H](N)Cc1ccc(-c2ccccc2)cc1)[C@@H](C)CC)C(=O)N[C@H](C(=O)N[C@@H](CO)C(=O)N[C@H]1C(=O)N[C@@H](C)C(=O)N[C@@H](CCCCN)C(=O)N[C@@H]([C@@H](C)CC)C(=O)O[C@H]1C)[C@@H](C)CC
- MIC [1]: 2 mg/L (≈ 1.48 µM)

Compound: CC[C@@H](C)[C@@H](NC(=O)[C@@H](CCCN)NC(=O)[C@H](CO)NC(=O)[C@@H](NC(=O)[C@H](N)Cc1ccc(-c2ccccc2)cc1)[C@@H](C)CC)C(=O)N[C@H](C(=O)N[C@@H](CO)C(=O)N[C@H]1C(=O)N[C@@H](C)C(=O)N[C@@H](CCCCN)C(=O)N[C@@H]([C@@H](C)CC)C(=O)O[C@H]1C)[C@@H](C)CC
- MIC [1]: 2 mg/L (≈ 1.58 µM)

Compound: CC[C@@H](C)[C@@H](NC(=O)[C@@H](CCC(N)=O)NC(=O)[C@H](CO)NC(=O)[C@@H](NC(=O)[C@H](N)Cc1ccc(-c2ccc(C)cc2)cc1)[C@@H](C)CC)C(=O)N[C@H](C(=O)N[C@@H](CO)C(=O)N[C@H]1C(=O)N[C@@H](C)C(=O)N[C@@H](CCCCN)C(=O)N[C@@H]([C@@H](C)CC)C(=O)O[C@H]1C)[C@@H](C)CC
- MIC [1]: 0.5 mg/L (≈ 0.387 µM)

Compound: CC[C@@H](C)[C@@H](NC(=O)[C@@H](CCC(N)=O)NC(=O)[C@H](CO)NC(=O)[C@@H](NC(=O)[C@H](N)Cc1ccc(C)cc1)[C@@H](C)CC)C(=O)N[C@H](C(=O)N[C@@H](CO)C(=O)N[C@H]1C(=O)N[C@@H](C)C(=O)N[C@@H](CCCNC(=N)N)C(=O)N[C@@H]([C@@H](C)CC)C(=O)O[C@H]1C)[C@@H](C)CC
- MIC [1]: 2 mg/L (≈ 1.61 µM)

Compound: CC[C@@H](C)[C@@H](NC(=O)[C@@H](CCC(N)=O)NC(=O)[C@H](CO)NC(=O)[C@@H](NC(=O)[C@H](N)Cc1ccc(-c2ccccc2)cc1)[C@@H](C)CC)C(=O)N[C@H](C(=O)N[C@@H](CO)C(=O)N[C@H]1C(=O)N[C@@H](C)C(=O)N[C@@H](CCCCN)C(=O)N[C@@H]([C@@H](C)CC)C(=O)N[C@H]1C)[C@@H](C)CC
- Activity [2]: Active
- Activity [3]: inactive
- MIC [4]: 0.25 mg/L (≈ 0.196 µM)
- MIC [5]: 0.5 mg/L (≈ 0.391 µM)
- Activity [6]: inactive
- MIC [7]: < 0.032 mg/L
- Activity [8]: Active
- MIC [1]: 0.25 mg/L (≈ 0.196 µM)
- MIC [9]: < 0.25 mg/L
- Activity [10]: Active

Compound: CC[C@@H](C)[C@@H](NC(=O)[C@@H](CCCNC(=N)N)NC(=O)[C@H](CO)NC(=O)[C@@H](NC(=O)[C@H](N)Cc1ccc(-c2ccccc2)cc1)[C@@H](C)CC)C(=O)N[C@H](C(=O)N[C@@H](CO)C(=O)N[C@H]1C(=O)N[C@@H](C)C(=O)N[C@@H](CCCCN)C(=O)N[C@@H]([C@@H](C)CC)C(=O)O[C@H]1C)[C@@H](C)CC
- MIC [1]: 2 mg/L (≈ 1.53 µM)

Compound: CC[C@@H](C)[C@@H](NC(=O)[C@@H](CCC(N)=O)NC(=O)[C@H](CO)NC(=O)[C@@H](NC(=O)[C@H](N)Cc1ccc(N)cc1)[C@@H](C)CC)C(=O)N[C@H](C(=O)N[C@@H](CO)C(=O)N[C@H]1C(=O)N[C@@H](C)C(=O)N[C@@H](CCCNC(=N)N)C(=O)N[C@@H]([C@@H](C)CC)C(=O)O[C@H]1C)[C@@H](C)CC
- MIC [1]: > 32 mg/L

Compound: CC[C@@H](C)[C@@H](NC(=O)[C@@H](CCC(N)=O)NC(=O)[C@H](CO)NC(=O)[C@@H](N)[C@@H](C)CC)C(=O)N[C@H](C(=O)N[C@@H](CO)C(=O)N[C@H]1C(=O)N[C@@H](C)C(=O)N[C@@H](CCCNC(=N)N)C(=O)N[C@@H]([C@@H](C)CC)C(=O)O[C@H]1C)[C@@H](C)CC
- MIC [1]: > 32 mg/L

Compound: CCCc1ccc(-c2ccc(C[C@@H](N)C(=O)N[C@H](C(=O)N[C@@H](CO)C(=O)N[C@H](CCC(N)=O)C(=O)N[C@@H](C(=O)N[C@H](C(=O)N[C@@H](CO)C(=O)N[C@H]3C(=O)N[C@@H](C)C(=O)N[C@@H](CCCCN)C(=O)N[C@@H]([C@@H](C)CC)C(=O)O[C@H]3C)[C@@H](C)CC)[C@H](C)CC)[C@@H](C)CC)cc2)cc1
- MIC [1]: 0.5 mg/L (≈ 0.379 µM)

Compound: CC[C@@H](C)[C@@H](NC(=O)[C@@H](CCC(N)=O)NC(=O)[C@H](CO)NC(=O)[C@@H](NC(=O)[C@@H](Cc1ccccc1)NC(=O)CN1CCOCC1)[C@@H](C)CC)C(=O)N[C@H](C(=O)N[C@@H](CO)C(=O)N[C@H]1C(=O)N[C@@H](C)C(=O)N[C@@H](CCCNC(=N)N)C(=O)N[C@@H]([C@@H](C)CC)C(=O)O[C@H]1C)[C@@H](C)CC
- MIC [1]: > 32 mg/L

Compound: CC[C@@H](C)[C@@H](NC(=O)[C@@H](CCC(N)=O)NC(=O)[C@H](CO)NC(=O)[C@@H](NC(=O)[C@H](N)Cc1ccc(-c2ccc(-c3ccccc3)cc2)cc1)[C@@H](C)CC)C(=O)N[C@H](C(=O)N[C@@H](CO)C(=O)N[C@H]1C(=O)N[C@@H](C)C(=O)N[C@@H](CCCCN)C(=O)N[C@@H]([C@@H](C)CC)C(=O)O[C@H]1C)[C@@H](C)CC
- MIC [1]: 1 mg/L (≈ 0.738 µM)

Compound: CC[C@H](C)[C@H](NC(=O)[C@H](N)Cc1ccccc1)C(=O)N[C@@H](COP(=O)(O)O)C(=O)N[C@H](CCC(N)=O)C(=O)N[C@@H](C(=O)N[C@H](C(=O)N[C@@H](CO)C(=O)N[C@H]1C(=O)N[C@@H](C)C(=O)N[C@@H](CCCNC(=N)N)C(=O)N[C@@H]([C@@H](C)CC)C(=O)O[C@H]1C)[C@@H](C)CC)C(C)C
- MIC [1]: > 32 mg/L
